In ChEMBL document CHEMBL1122245, “Synthesis and antiviral activity of distamycin A analogues: substitutions on the different pyrrole nitrogens and in the amidine function” (1983):

Tests used:
[1] = Percent inhibition against DNA polymerase alpha when activated DNA was used as template at 10 uM concentration
Outline: (§1)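 Commercial cellular DNA polymerase α (2.5 units/mL) was run in 100 mM Tris-HCl pH 8.0 with 3 mM MgCl2, 1 mM DTT, 40 μg BSA, 100 μM dATP/dCTP/dGTP, ~10 μM [3H]dTTP and 200 μg/mL activated DNA. Incubation was at 37 °C. Values are duplicate means, and inhibition under 5% was taken as not significant.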

[2] = system: Nucleic Acid; assay: Percent inhibition against DNA polymerase alpha when (dT)n-(rA)12-18 sequence was used as template at 10 uM concentration; assay type: nucleic-acid assay
Outline: (§2)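 Cellular DNA polymerase α (2.5 units/mL) was run in Tris-HCl pH 8.0 buffer with MgCl2, DTT and BSA at 37 °C. Values are duplicate means, and inhibition under 5% was taken as not significant.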

[3] = system: Nucleic Acid; assay: Percent inhibition against DNA polymerase alpha when (dT)n-(rA)12-18 sequence was used as template at 50 uM concentration; assay type: nucleic-acid assay; outline: as §2
[4] = system: HSV-1; assay: Percent inhibition of DNA polymerase activity in HSV-1 cell lines at a concentration of 10 uM; assay type: cell-based; conditions: at 10 µM
Outline: (§3)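 HSV-1 DNA polymerase was isolated from Vero cells infected with HSV-1 strain C42. It was assayed with [3H]dTTP as labelled substrate and activated calf thymus DNA at 200 μg/mL. Values are averages of duplicate assays, and inhibition under 5% was taken as not significant.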

[5] = system: HSV-1; assay: Percent inhibition of DNA polymerase activity in HSV-1 cell lines at a concentration of 50 uM; assay type: cell-based; conditions: at 50 µM; outline: as §3
[6] = system: Human alphaherpesvirus 1; assay: Percent inhibition of cellular growth against HSV-1 cells at a concentration of 200 uM; assay type: functional; conditions: Human alphaherpesvirus 1, HSV-1
Outline: (§4)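 Toxicity taken as the reduction in Vero cell proliferation over 48 h.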

[7] = system: Human alphaherpesvirus 1; assay: Inhibitory effect against HSV-1 plaque formation at a concentration of 200 uM; assay type: functional; conditions: at 200 µM
[8] = system: unidentified influenza virus; assay type: functional; conditions: at 200 µM
[9] = Percent inhibition against DNA polymerase alpha when activated DNA was used as template at 50 uM concentration; outline: as §1
[10] = system: Avian myeloblastosis virus reverse transcriptase (Avian myeloblastosis virus); assay: Percent inhibition against AMV reverse transcriptase when (dC)n-(dG)12-18 sequence was used as template at 50 uM concentration
[11] = system: Avian myeloblastosis virus reverse transcriptase (Avian myeloblastosis virus); assay: Percent inhibition against AMV reverse transcriptase when (dT)n-(rA)12-18 sequence was used as template at 50 uM concentration
[12] = system: Avian myeloblastosis virus reverse transcriptase (Avian myeloblastosis virus); assay: Percent inhibition against AMV reverse transcriptase when (rC)n-(dG)12-18 sequence was used as template at 50 uM concentration
[13] = system: Human alphaherpesvirus 1; assay: (§5) Percent inhibition of cellular growth against HSV-1 cells at 200 uM concentration; assay type: functional; conditions: Human alphaherpesvirus 1, HSV-1; outline: as §4
[14] = system: unidentified influenza virus; assay: Inhibitory effect against influenza virus plaque formation at a concentration of 100 uM; assay type: functional
Outline: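 Plaque inhibition of influenza A strain Victoria in MDCK cells. Values are averages of duplicate cell cultures.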

[15] = system: Human alphaherpesvirus 1; assay: Percent inhibition of cellular growth against HSV-1 cells at 10 uM concentration; assay type: functional; conditions: Human alphaherpesvirus 1, HSV-1; outline: as §4
[16] = system: Human alphaherpesvirus 1; assay: Inhibitory effect against HSV-1 plaque formation at a concentration of 10 uM; assay type: functional
Outline: (§6)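 HSV-1 strain C42 plaque formation in Vero cells, with compound added to parallel cultures. Values are averages of duplicate cell cultures.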

[17] = system: Human alphaherpesvirus 1; assay: Inhibitory effect against HSV-1 plaque formation at a concentration of 1 uM; assay type: functional; outline: as §6
[18] = system: Human alphaherpesvirus 1; assay: Inhibitory effect against HSV-1 plaque formation at a concentration of 5 uM; assay type: functional; outline: as §6
[19] = system: Human alphaherpesvirus 1; assay: Percent reduction in HSV-1 yield at 10 uM concentration; assay type: functional
Outline: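 HSV-1 strain C42 yield from Vero cells, measured by virus titration. Compounds were added to parallel cultures, and values are averages of duplicate cultures. Inhibition below 50% was not considered significant.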

[20] = system: Human alphaherpesvirus 1; assay: Percent inhibition of cellular growth against Vero cells at 100 uM concentration; assay type: functional; conditions: Human alphaherpesvirus 1, HSV-1; outline: as §4
[21] = system: Human alphaherpesvirus 1; assay: Inhibitory effect against HSV-1 plaque formation at a concentration of 100 uM; assay type: functional; outline: as §6
[22] = system: Human alphaherpesvirus 1; assay: Inhibitory effect against HSV-1 plaque formation at a concentration of 50 uM; assay type: functional; outline: as §6
[23] = system: Human alphaherpesvirus 1; assay: as §5; assay type: functional; conditions: Human alphaherpesvirus 1, HSV-1; remark: listed apart in the source

SMILES	inhibition [1] [%]	inhibition [2] [%]	inhibition [3] [%]	inhibition [4] [%]	inhibition [5] [%]	Reduction [7] [%]	Reduction [8] [%]	inhibition [9] [%]	inhibition [10] [%]	inhibition [11] [%]	inhibition [12] [%]	Reduction [14] [%]	Reduction [19] [%]	other results
Br.CCn1cc(NC(=O)c2cc(NC=O)cn2C)cc1C(=O)Nc1cc(C(=O)NCCC(=N)N)n(C)c1	23	31	64	48	83	<50	<50	34	< 5	8	< 5			inhibition at 200 µM [6]: 10%
Br.CN(C)C(=N)CCNC(=O)c1cc(NC(=O)c2cc(NC(=O)c3cc(NC=O)cn3C)cn2C)cn1C	29	56	80	44	81	<50		41	< 5	15	< 5	50		inhibition at 200 µM [13]: 0%
Br.Cn1cc(NC=O)cc1C(=O)Nc1cc(C(=O)Nc2c[nH]c(C(=O)NCCC(=N)N)c2)n(C)c1	27	45	75	57	83			37	< 5	17	< 5	<50	99	inhibition at 10 µM [15]: 60%; Reduction [16]: >90%; Reduction [17]: <50%; Reduction [18]: 85%
Br.CCn1cc(NC=O)cc1C(=O)Nc1cc(C(=O)Nc2cc(C(=O)NCCC(=N)N)n(C)c2)n(C)c1	29	60	85	48	83	50	<50	42	< 5	11	< 5			inhibition at 200 µM [13]: 50%
Br.Cn1cc(NC(=O)c2cc(NC(=O)c3cc(NC=O)c[nH]3)cn2C)cc1C(=O)NCCC(=N)N	31	58	82	54	89		75	45	< 5	18	< 5		98	inhibition at 100 µM [20]: 50%; inhibition at 10 µM [15]: 30%; Reduction [21]: >90%; Reduction [16]: 60%; Reduction [22]: 90%
Br.Cn1cc(NC(=O)c2cc(NC(=O)c3cc(NC=O)cn3C)cn2C)cc1C(=O)NCCC(=N)N	31	58	82	49	83	55		40				>50	27	
Br.CCn1cc(NC(=O)c2cc(NC(=O)c3cc(NC=O)cn3CC)cn2CC)cc1C(=O)NCCC(=N)N	29	58	75	47	80	<50	<50	39	< 5	9	< 5			
Br.Cn1cc(NC(=O)c2cc(NC(=O)c3cc(NC(=O)c4cc(NC(=O)c5cc(NC=O)cn5C)cn4C)cn3C)cn2C)cc1C(=O)NCCC(=N)N	17	20	56	56	91	<50	65	50	< 5	39	< 5			inhibition at 200 µM [13]: 10%
Br.CNC(=N)CCNC(=O)c1cc(NC(=O)c2cc(NC(=O)c3cc(NC=O)cn3C)cn2C)cn1C	27	50	76	45	76	<50		38	< 5	12	< 5	<50		
Br.CCn1cc(NC(=O)c2cc(NC(=O)c3cc(NC=O)cn3C)cn2C)cc1C(=O)NCCC(=N)N	26	40	73	52	83	<50	<50	35	< 5	11	< 5			inhibition at 200 µM [23]: 10%
Br.Cn1cc(NC(=O)c2cc(NC(=O)c3cc(NC=O)cn3C)c[nH]2)cc1C(=O)NCCC(=N)N	29	55	80	55	88		<50	41	< 5	13	< 5		92	inhibition at 10 µM [15]: 25%; Reduction [16]: <50%; Reduction [22]: 90%
